Screening results as filed in PubChem BioAssay.
PAFAH2 FP inh: PAFAH2 enzyme inhibitors, primary screen, biochemical, fluorescence polarization, human. Platelet-activating factor acetylhydrolase 2, cytoplasmic (Homo sapiens), Q99487. recombinant PAFAH2, FP-rhodamine activity probe. inhibition, % at 3.39 µM. actives 0.99% (n = 340,000). AID 492956, 2010;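 active = inhibition above the mean over all tested compounds plus 3 SD, cut at about 30% in these data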;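 also: inhibitors block probe labeling of enzyme so polarization drops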
pPAFAH inh: pPAFAH enzyme inhibitors, primary screen, biochemical, fluorescence polarization, human; actives 1.5% (n = 330,000); AID 463082, 2010; Platelet-activating factor acetylhydrolase (Homo sapiens), Q13093; inhibition, % at 3.39 µM; recombinant pPAFAH, FP-rhodamine probe fluorescence polarization;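 active = inhibition above the mean inhibition across the screen plus 3 SD, cut at about 25% in these data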;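 also: inhibitors block binding of the rhodamine activity-based probe so polarization drops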
PAFAH1B2 FP inh: PAFAH1B2 enzyme inhibitors, primary screen, biochemical, fluorescence polarization, human; Platelet-activating factor acetylhydrolase IB subunit alpha2 (Homo sapiens), P68402; inhibition, % at 3.39 µM; recombinant PAFAH1B2, FP-rhodamine activity probe; actives 1.2% (n = 340,000);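 active = inhibition above the mean of all tested compounds plus 3 SD, cut at about 24% in these data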
Target sequence (P68402 whole entry, looked up): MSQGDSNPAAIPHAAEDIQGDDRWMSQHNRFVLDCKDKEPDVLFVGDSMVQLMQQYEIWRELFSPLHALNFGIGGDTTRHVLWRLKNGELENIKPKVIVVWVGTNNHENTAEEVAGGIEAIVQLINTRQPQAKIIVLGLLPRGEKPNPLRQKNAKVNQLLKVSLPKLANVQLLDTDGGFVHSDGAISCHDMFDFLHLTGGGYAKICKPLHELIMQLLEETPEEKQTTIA
RBBP9 inh: human RBBP9 inhibitors, primary screen, biochemical, fluorescence polarization, FP-Rh probe, HTS; Serine hydrolase RBBP9 (Homo sapiens), O75884; recombinant RBBP9; inhibition, % at 7.94 µM; actives 0.2% (n = 220,000);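 active = inhibition above the campaign mean of all tested compounds plus 3 SD, cut at about 14% in these data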
Target sequence (O75884 whole entry, looked up): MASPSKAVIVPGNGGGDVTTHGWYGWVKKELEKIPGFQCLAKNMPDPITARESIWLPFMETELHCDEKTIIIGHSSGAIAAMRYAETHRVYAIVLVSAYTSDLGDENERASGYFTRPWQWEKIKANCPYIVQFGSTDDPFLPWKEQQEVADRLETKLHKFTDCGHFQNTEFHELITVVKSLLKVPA
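Controls: DMSO-treated enzyme wells and wells lacking RBBP9 | Material: RBBP9 protein | Technique: Fluorescence polarization | Replication: Single well per compound, no replicates | Buffer or medium: Tris-NaCl-Pluronic buffer, pH 8.0 | Timing: 30 min compound preincubation, 45 min probe labeling, 25 °C | Read-out basis: Percent inhibition from mP, scaled between DMSO and no-protein wells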
PAFAH1B3 FP inh: PAFAH1B3 enzyme inhibitors, primary screen, biochemical, fluorescence polarization, human; Platelet-activating factor acetylhydrolase IB subunit alpha1 (Homo sapiens), Q15102; recombinant PAFAH1B3, FP-rhodamine probe; inhibition, % at 3.39 µM; actives 0.28% (n = 340,000); AID 492972, 2010;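 active = inhibition above the screen-wide average of all tested compounds plus 3 SD, cut at about 25% in these data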
PAFAH2 FP conf: PAFAH2 enzyme inhibitors, confirmation, biochemical, fluorescence polarization, human. inhibition, % at 3.39 µM. recombinant PAFAH2, FP-rhodamine activity probe. actives 65% (n = 2,300). shares compounds with PAFAH2 FP inh;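 active = mean inhibition over three repeats above a set limit taken from the earlier primary screen, cut at about 30% in these data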;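 also: inhibitor blocks binding of rhodamine activity probe so polarization falls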
Each line names hits and unclear results; the compound was inactive in the other large screens (follow-up assays come after a bar, where shown). Most compounds without a hit are left out; they make up all but 2.7% or so of the library.

COc1cccc(NC(=O)COC(=O)c2sccc2C)c1	PAFAH2 FP inh 82 (no result: RBBP9 inh) | PAFAH2 FP conf 82
CC(=O)c1cccc(NC(=O)COC(=O)c2cccs2)c1	PAFAH2 FP inh 81 | PAFAH2 FP conf 77
COc1cc2c(cc1OC)-c1cc(N3CCc4ccccc43)nc(=O)n1CC2	PAFAH2 FP inh 53 | PAFAH2 FP conf 41
COc1cc(Br)c(S(=O)(=O)Nc2c(C)n(C)n(-c3ccccc3)c2=O)cc1OC	none
N#CC1=C(SCC(=O)Nc2cccc3cccnc23)NC(=O)C(C#N)C12CCCCC2 (stereo not given)	PAFAH2 FP inh 38 | PAFAH2 FP conf inactive
O=C1C2CC=CCC2C(=O)N1c1ccc(N2CCN(c3ccccn3)CC2)c([N+](=O)[O-])c1 (stereo not given)	none
COc1ccc(NC(=O)c2ccc(-c3nn(C)c(=O)c4ccccc34)cc2)cc1	PAFAH2 FP inh 35 | PAFAH2 FP conf inactive
O=Cc1nc(-c2ccccc2Cl)n2ccccc12	none
O=C(COC(=O)c1cccnc1Cl)NC1CCCc2ccccc21 (stereo not given)	none (no result: RBBP9 inh)
Cc1cccc(C(=O)OCC(=O)N2CCN(C(=O)c3ccco3)CC2)c1O	none (no result: RBBP9 inh)
COc1ccccc1NC(=O)Cn1nnc(C(=O)NCCc2ccccc2)c1N	none
CC1(OC(=O)CCc2ccccc2)C(=O)C=C2C=C(c3ccc(C#N)cc3)N(Cc3ccccc3)C=C2C1=O (stereo not given)	none (no result: RBBP9 inh)
O=c1cc(-c2ccc(O)cc2)oc2c([C@@H]3O[C@H](CO)[C@@H](O)[C@H](O)[C@H]3O)c(O)c([C@@H]3O[C@H](CO)[C@@H](O)[C@H](O)[C@H]3O)c(O)c12	none
COc1ccc(NC(=O)C2CCCN(S(=O)(=O)c3ccc4c(c3)CCCN4C(C)=O)C2)cc1 (stereo not given)	none (no result: RBBP9 inh)
O=[N+]([O-])c1ccc(CP(=O)(c2ccccc2)c2ccccc2)cc1	none (no result: pPAFAH inh, RBBP9 inh)
COc1ccc(C(=O)n2nc(C)c(Br)c2C)cc1	PAFAH2 FP inh 31 | PAFAH2 FP conf inactive
Cc1cccc(C(=O)O/N=C2\CCS(=O)(=O)c3sccc32)c1	PAFAH2 FP inh 78 | PAFAH2 FP conf 77
Cc1ccsc1C(=O)OCC(=O)NCc1ccccc1	PAFAH2 FP inh 34 (no result: RBBP9 inh) | PAFAH2 FP conf inactive
CSc1nc2[nH]c(=O)n(O)c(=O)c2n1Cc1ccccc1	PAFAH2 FP inh 37 (no result: pPAFAH inh, RBBP9 inh) | PAFAH2 FP conf inactive
O=C(COC(=O)c1ccccc1F)Nc1cccnc1Cl	PAFAH2 FP inh 35 | PAFAH2 FP conf inactive
O=C(Nc1cccc(Br)c1)c1cc(S(=O)(=O)N2CCOCC2)cs1	none (no result: RBBP9 inh)
O=C(C[C@H]1C/C=C\C[C@H](NC(=O)OCC2c3ccccc3-c3ccccc32)C(=O)OC[C@H](Cc2ccccc2)NC1=O)N[C@H](CO)Cc1ccccc1	none (no result: RBBP9 inh)
O=C(CCS(=O)(=O)Cc1ccccc1)N1CCN(c2ccccc2)CC1	none
COc1cccc(NC(=O)CN2C(=O)NC(c3ccccc3)(c3ccccc3)C2=O)c1	none (no result: RBBP9 inh)
Cc1cc(C(=O)COC(=O)c2ccc(O)cc2)c(C)n1CC(F)(F)F	PAFAH2 FP inh 31 (no result: RBBP9 inh) | PAFAH2 FP conf inactive
COc1ccccc1/C=N/OC(=O)c1ccc(F)cc1	PAFAH2 FP inh 77 | PAFAH2 FP conf 64
CC(CC(F)(F)F)N1CCC(n2nccc2NC(=O)CCCc2ccccc2)CC1 (stereo not given)	none (no result: RBBP9 inh)
O=C(NC1(C(F)(F)F)N=C2SCCN2C1=O)c1ccccc1F (stereo not given)	none (no result: PAFAH2 FP inh, PAFAH1B2 FP inh, PAFAH1B3 FP inh)
Cc1c(C(=O)OCC(=O)Nc2ccc3c(c2)OCO3)cccc1[N+](=O)[O-]	PAFAH2 FP inh 72 | PAFAH2 FP conf 64
O=C(COC(=O)/C=C/c1ccccc1)NC1CC1	PAFAH2 FP inh 54 (no result: RBBP9 inh) | PAFAH2 FP conf 33
COc1ccccc1C(=O)OCC(=O)NC12CC3CC(CC(C3)C1)C2	PAFAH2 FP inh 74 (no result: pPAFAH inh, RBBP9 inh) | PAFAH2 FP conf 82
Cc1ccc(SCCC(=O)OCn2nnc3ccccc3c2=O)cc1	none
O=S(=O)(N/N=C/c1ccc(N2CCOCC2)cc1)c1ccc(Br)cc1	none
